Experiment [1] can be described thus: In vivo activity against microsporosis guinea pig, measured as the ratio of animals cured/animals infected (C/I) at dose 10 mg/kg; C/I = 0/2. Format: functional.
Experiment [2] can be described thus: In vivo activity against microsporosis guinea pig, measured as the ratio of animals cured/animals infected (C/I) at dose 20 mg/kg; C/I = 2/2. Format: functional.
Another experiment relates to Cryptococcus neoformans. In words: In vitro antifungal activity against Cryptococcus neoformans. It counts as functional. In a few lines: (§1)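 Fungal growth-inhibition screen (Godefroi method) against dermatophytes, yeasts, moulds and other fungi. The value is the lowest concentration (µg/mL) giving total inhibition of growth, tested up to 100 µg/mL.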
Experiment [3] is described as follows: In vivo activity against vaginal candidoses in rats, measured as the ratio of animals cured/animals infected (C/I) at dose 2.5 mg/kg; C/I = 0/2. It counts as functional.
In the next experiment the test system is Sporothrix schenckii. In words: In vitro antifungal activity against Sporothrix schenck ii. Format: functional. In a few lines:
as §1

The subject of another experiment is Candida tropicalis. In words: In vitro antifungal activity against Candida tropicalis. It counts as functional. The gist of the method: as §1
The nature of experiment [4]: In vivo activity against vaginal candidoses in rats, measured as the ratio of animals cured/animals infected (C/I) at dose 10 mg/kg; C/I = 3/4. Format: functional.
In a further experiment the test system is Aspergillus fumigatus. In words: In vitro antifungal activity against Aspergillus fumigatus. It counts as functional. In a few lines: as §1
The next experiment relates to Saprolegnia. The experiment can be described thus: In vitro antifungal activity against Saprolegnia sp. It counts as functional. In a few lines:
as §1

The subject of another experiment is Phialophora verrucosa. In words: In vitro antifungal activity against Phialophora verrucosa. It counts as functional. The gist of the method: as §1
The next experiment relates to Microsporum canis. In words: In vitro antifungal activity against Microsporum canis. It counts as functional. The gist of the method:
as §1

The next experiment deals with Trichophyton benhamiae. In words: In vitro antifungal activity against Trichophyton mentagrophytes. Format: functional, Arthroderma benhamiae. In a few lines:
as §1

A further experiment has as its system Candida albicans. The experiment can be described thus: In vitro antifungal activity against Candida albicans. Format: functional. In a few lines:
as §1

Experiment [5] is described as follows: In vitro antifungal activity against Mucor sp. Format: functional. In a few lines: as §1
The test system of a further experiment is Trichophyton rubrum. In words: In vitro antifungal activity against Trichophyton rubrum. It counts as functional. In a few lines:
as §1

A short description of experiment [6]: In vivo activity against microsporosis guinea pig, measured as the ratio of animals cured/animals infected (C/I) at dose 2.5 mg/kg; C/I = 0/5. It counts as functional.
The nature of experiment [7]: In vivo activity against vaginal candidoses in rats, measured as the ratio of animals cured/animals infected (C/I) at dose 2.5 mg/kg; C/I = 9/10. It counts as functional.
Experiment [8] in a line: In vivo activity against vaginal candidoses in rats, measured as the ratio of animals cured/animals infected (C/I) at dose 0.63 mg/kg; C/I = 3/10. Format: functional.
The subject of another experiment is Rattus norvegicus. The experiment can be described thus: In vivo activity against vaginal candidoses in rats, measured as the ratio of animals cured/animals infected (C/I) at dose 1.25 mg/kg; C/I = 9/10. It counts as functional.
The nature of experiment [9]: In vivo activity against vaginal candidoses in rats, measured as the ratio of animals cured/animals infected (C/I) at dose 10 mg/kg; C/I = 6/6. It counts as functional.
A short description of experiment [10]: In vivo activity against microsporosis guinea pig, measured as the ratio of animals cured/animals infected (C/I) at dose 1.25 mg/kg; C/I = 0/6. It counts as functional.
The nature of experiment [11]: In vivo activity against microsporosis guinea pig, measured as the ratio of animals cured/animals infected (C/I) at dose 10 mg/kg; C/I = 1/8. Format: functional.
Experiment [12] in a line: In vivo activity against microsporosis guinea pig, measured as the ratio of animals cured/animals infected (C/I) at dose 20 mg/kg; C/I = 1/6.

Take `Cc1nn(C)c(=O)n1-c1ccc(N2CCN(c3ccc(OC[C@@H]4COC(Cn5ccnc5)(c5ccc(Cl)cc5Cl)O4)cc3)CC2)cc1` (stereo partly specified): the C/I ratio in experiment [1] amounted to 0; in [2], 2; in [3], 0; in experiment [4], 0.75. Besides, the Inhibition in the experiment on Cryptococcus neoformans is >100 µg/mL; in the experiment on Sporothrix schenckii, >100 µg/mL; with Candida tropicalis, > 100 µg/mL; in the experiment with Aspergillus fumigatus it was 100 µg/mL; with Saprolegnia, >100 µg/mL; with Phialophora verrucosa, >100 µg/mL. The Inhibition is 100 µg/mL in the experiment with Microsporum canis; 10 µg/mL in the experiment on Trichophyton benhamiae; 100 µg/mL with Candida albicans; >100 µg/mL in [5]; 100 µg/mL with Trichophyton rubrum.

As to `CCCn1ncn(-c2ccc(N3CCN(c4ccc(OC[C@@H]5COC(Cn6cncn6)(c6ccc(Cl)cc6Cl)O5)cc4)CC3)cc2)c1=O` (stereo partly specified), the C/I ratio in [6] was found to be 0; in [7], 9; in [8], 0.3; with Rattus norvegicus, 0.9; in experiment [9], 6; in experiment [10], 0. For the same compound, in experiment [11], the C/I ratio turned out to be 1. Besides, the Inhibition was 100 µg/mL in the experiment with Cryptococcus neoformans; >100 µg/mL in the experiment on Sporothrix schenckii; 100 µg/mL with Candida tropicalis; >100 µg/mL with Aspergillus fumigatus; >100 µg/mL with Saprolegnia; >100 µg/mL in the experiment with Phialophora verrucosa. In addition, the Inhibition is >100 µg/mL with Microsporum canis; 100 µg/mL in the experiment with Trichophyton benhamiae; >100 µg/mL in the experiment on Candida albicans; >100 µg/mL in [5]; 1 µg/mL with Trichophyton rubrum.

Regarding `CCCCn1ncn(-c2ccc(N3CCN(c4ccc(OC[C@@H]5COC(Cn6cncn6)(c6ccc(Cl)cc6Cl)O5)cc4)CC3)cc2)c1=O` (stereo partly specified), the C/I ratio in [12] worked out at 1; in experiment [3], 0. The Inhibition in the experiment with Cryptococcus neoformans, in the experiment with Sporothrix schenckii, with Candida tropicalis, in the experiment with Aspergillus fumigatus, in the experiment with Saprolegnia and in the experiment on Phialophora verrucosa was >100 µg/mL in each case. Besides, the Inhibition in the experiment on Microsporum canis is >100 µg/mL; in the experiment with Trichophyton benhamiae, 100 µg/mL; in the experiment with Candida albicans it was >100 µg/mL; in [5], >100 µg/mL; with Trichophyton rubrum it was >100 µg/mL.

The record behind these values is ChEMBL document CHEMBL1122688, “Antimycotic azoles. 7. Synthesis and antifungal properties of a series of novel triazol-3-ones” (1984).
